Reference: ChEMBL document CHEMBL5678815 (Clin Cancer Res, 2017)
Activity calls are given as the source filed them. No cut-off for these calls is given here.

How the values were obtained:
[1] = biological target: RAC-alpha serine/threonine-protein kinase (Homo sapiens) (UniProt P31749); test: Inhibition of human AKT1 assessed as remaining activity at 1 uM by ATP-competition binding assay relative to control
Outline: (§1)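 KINOMEscan ATP-site-dependent competition binding panel of 395 human kinases, with compound tested at 1 μM. Binding is reported as remaining signal relative to control.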

[2] = biological target: Serine/threonine-protein kinase B-raf (Homo sapiens) (UniProt P15056); test: Inhibition of human BRAF assessed as remaining activity at 1 uM by ATP-competition binding assay relative to control; outline: as §1
[3] = biological target: Casein kinase I isoform epsilon (Homo sapiens) (UniProt P49674); test: Inhibition of human CSNK1E assessed as remaining activity at 1 uM by ATP-competition binding assay relative to control; outline: as §1
[4] = biological target: Serine/threonine-protein kinase 17A (Homo sapiens) (UniProt Q9UEE5); test: Inhibition of human DRAK1 assessed as remaining activity at 1 uM by ATP-competition binding assay relative to control; outline: as §1
[5] = system: Epidermal growth factor receptor (Homo sapiens), P00533 [L858R]; test: Inhibition of human EGFR L858R mutant assessed as remaining activity at 1 uM by ATP-competition binding assay relative to control
Outline: (§2)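 KINOMEscan ATP-site-dependent competition binding assay across a 395-kinase human panel including mutants; compound tested at 1μM; binding expressed relative to control signal.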

[6] = biological target: Dual specificity protein kinase CLK2 (Homo sapiens) (UniProt P49760); test: Inhibition of human CLK2 assessed as remaining activity at 1 uM by ATP-competition binding assay relative to control; outline: as §1
[7] = biological target: Ephrin type-A receptor 2 (Homo sapiens) (UniProt P29317); test: Inhibition of human EPHA2 assessed as remaining activity at 1 uM by ATP-competition binding assay relative to control; outline: as §1
[8] = biological target: Ephrin type-A receptor 8 (Homo sapiens) (UniProt P29322); test: Inhibition of human EPHA8 assessed as remaining activity at 1 uM by ATP-competition binding assay relative to control
Sequence of Ephrin type-A receptor 8 (Homo sapiens) (P29322 whole entry): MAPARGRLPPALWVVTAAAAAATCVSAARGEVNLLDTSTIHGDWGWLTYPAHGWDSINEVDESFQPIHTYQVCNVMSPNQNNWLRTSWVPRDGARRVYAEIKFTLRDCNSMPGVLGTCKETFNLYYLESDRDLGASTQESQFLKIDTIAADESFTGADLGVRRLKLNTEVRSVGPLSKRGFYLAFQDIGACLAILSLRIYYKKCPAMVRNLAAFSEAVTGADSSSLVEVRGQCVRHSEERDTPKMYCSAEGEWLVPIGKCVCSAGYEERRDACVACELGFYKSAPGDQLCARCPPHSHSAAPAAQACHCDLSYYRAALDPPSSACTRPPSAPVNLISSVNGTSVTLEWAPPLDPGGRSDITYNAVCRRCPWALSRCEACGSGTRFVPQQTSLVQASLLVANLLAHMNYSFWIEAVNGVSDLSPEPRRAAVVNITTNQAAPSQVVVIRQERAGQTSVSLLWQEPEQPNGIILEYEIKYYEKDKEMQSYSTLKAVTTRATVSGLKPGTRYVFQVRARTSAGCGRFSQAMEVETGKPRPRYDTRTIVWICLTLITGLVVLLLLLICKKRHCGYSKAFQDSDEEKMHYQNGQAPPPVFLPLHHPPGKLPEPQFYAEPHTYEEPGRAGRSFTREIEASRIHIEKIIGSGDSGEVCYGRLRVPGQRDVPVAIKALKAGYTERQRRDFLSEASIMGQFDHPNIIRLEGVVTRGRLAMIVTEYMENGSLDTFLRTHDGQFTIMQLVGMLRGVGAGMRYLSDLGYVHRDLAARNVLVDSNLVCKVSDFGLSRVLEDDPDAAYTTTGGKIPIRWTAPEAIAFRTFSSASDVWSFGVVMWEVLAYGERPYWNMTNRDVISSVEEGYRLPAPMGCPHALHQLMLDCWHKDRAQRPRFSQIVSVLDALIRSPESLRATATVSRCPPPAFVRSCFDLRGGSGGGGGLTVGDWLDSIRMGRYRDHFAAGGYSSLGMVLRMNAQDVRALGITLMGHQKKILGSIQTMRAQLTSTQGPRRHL
Outline: (§3)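 Single-point profiling at 1μM in an ATP-site-dependent competition binding assay across a panel of 395 human kinases, including mutant forms. The read-out is kinase binding signal in the presence of test agent, expressed as inhibition relative to the control signal. This screen assessed noncovalent binding interactions.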

[9] = system: Epidermal growth factor receptor (Homo sapiens), P00533 [L861Q]; test: Inhibition of human EGFR L861Q mutant assessed as remaining activity at 1 uM by ATP-competition binding assay relative to control; outline: as §2
[10] = biological target: Leukocyte tyrosine kinase receptor (Homo sapiens) (UniProt P29376); test: Inhibition of human LTK assessed as remaining activity at 1 uM by ATP-competition binding assay relative to control; outline: as §3
[11] = biological target: Mitogen-activated protein kinase kinase kinase 4 (Homo sapiens) (UniProt Q9Y6R4); test: Inhibition of human MAP3K4 assessed as remaining activity at 1 uM by ATP-competition binding assay relative to control; outline: as §3
[12] = biological target: Tyrosine-protein kinase Mer (Homo sapiens) (UniProt Q12866); test: Inhibition of human MERTK assessed as remaining activity at 1 uM by ATP-competition binding assay relative to control; outline: as §3
[13] = biological target: Serine/threonine-protein kinase 26 (Homo sapiens) (UniProt Q9P289); test: Inhibition of human MST4 assessed as remaining activity at 1 uM by ATP-competition binding assay relative to control; outline: as §3
Sequence of Serine/threonine-protein kinase 26 (Homo sapiens) (Q9P289 2-416 limits assumed): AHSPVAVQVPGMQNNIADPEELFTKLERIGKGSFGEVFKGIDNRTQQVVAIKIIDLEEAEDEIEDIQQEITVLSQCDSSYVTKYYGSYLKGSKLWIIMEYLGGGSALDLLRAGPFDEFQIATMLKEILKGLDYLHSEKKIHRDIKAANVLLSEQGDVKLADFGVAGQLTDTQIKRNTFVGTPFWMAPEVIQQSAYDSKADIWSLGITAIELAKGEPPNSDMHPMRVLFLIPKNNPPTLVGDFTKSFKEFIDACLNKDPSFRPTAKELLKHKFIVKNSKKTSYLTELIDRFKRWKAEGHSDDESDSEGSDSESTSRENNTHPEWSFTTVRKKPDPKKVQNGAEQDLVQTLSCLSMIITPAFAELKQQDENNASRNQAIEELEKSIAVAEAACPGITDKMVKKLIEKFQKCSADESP

[14] = biological target: Serine/threonine-protein kinase Nek7 (Homo sapiens) (UniProt Q8TDX7); test: Inhibition of human NEK7 assessed as remaining activity at 1 uM by ATP-competition binding assay relative to control; outline: as §3
Sequence of Serine/threonine-protein kinase Nek7 (Homo sapiens) (Q8TDX7 whole entry, looked up): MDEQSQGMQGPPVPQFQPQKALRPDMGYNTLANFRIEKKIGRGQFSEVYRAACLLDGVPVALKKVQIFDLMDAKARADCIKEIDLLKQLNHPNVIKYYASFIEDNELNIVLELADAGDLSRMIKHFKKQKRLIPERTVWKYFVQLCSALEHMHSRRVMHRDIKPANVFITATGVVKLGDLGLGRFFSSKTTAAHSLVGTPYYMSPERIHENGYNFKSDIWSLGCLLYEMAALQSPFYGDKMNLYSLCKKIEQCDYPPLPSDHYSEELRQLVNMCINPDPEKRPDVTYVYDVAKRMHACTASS

[15] = biological target: Mitogen-activated protein kinase 13 (Homo sapiens) (UniProt O15264); test: Inhibition of human P38delta assessed as remaining activity at 1 uM by ATP-competition binding assay relative to control; outline: as §3
Sequence of Mitogen-activated protein kinase 13 (Homo sapiens) (O15264 whole entry): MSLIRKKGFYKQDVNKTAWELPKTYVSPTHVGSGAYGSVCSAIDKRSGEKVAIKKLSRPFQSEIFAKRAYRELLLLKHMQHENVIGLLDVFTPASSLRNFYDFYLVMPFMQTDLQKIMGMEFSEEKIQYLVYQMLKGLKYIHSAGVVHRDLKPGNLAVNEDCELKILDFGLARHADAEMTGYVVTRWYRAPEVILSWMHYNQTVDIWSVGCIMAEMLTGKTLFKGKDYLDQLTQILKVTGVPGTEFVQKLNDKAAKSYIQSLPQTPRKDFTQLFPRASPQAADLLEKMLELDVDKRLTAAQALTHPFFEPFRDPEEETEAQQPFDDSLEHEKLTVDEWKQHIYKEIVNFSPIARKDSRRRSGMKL

[16] = biological target: Serine/threonine-protein kinase PAK 3 (Homo sapiens) (UniProt O75914); test: Inhibition of human PAK3 assessed as remaining activity at 1 uM by ATP-competition binding assay relative to control; outline: as §3
[17] = biological target: Serine/threonine-protein kinase N2 (Homo sapiens) (UniProt Q16513); test: Inhibition of human PKN2 assessed as remaining activity at 1 uM by ATP-competition binding assay relative to control
Outline: (§4)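 Single-concentration (1 μM) screen in an ATP-site-dependent competition binding assay (KINOMEscan, outsourced) covering 395 human kinases, mutants included. Non-covalent binding was read as the remaining signal relative to the control signal.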

[18] = biological target: Serine/threonine-protein kinase PLK4 (Homo sapiens) (UniProt O00444); test: Inhibition of human PLK4 assessed as remaining activity at 1 uM by ATP-competition binding assay relative to control; outline: as §4
[19] = biological target: Protein kinase C eta type (Homo sapiens) (UniProt P24723); test: Inhibition of human PRKCH assessed as remaining activity at 1 uM by ATP-competition binding assay relative to control; outline: as §4
[20] = biological target: Serine/threonine-protein kinase PAK 6 (Homo sapiens) (UniProt Q9NQU5); test: Inhibition of human PAK6 assessed as remaining activity at 1 uM by ATP-competition binding assay relative to control; outline: as §3
[21] = system: Proto-oncogene tyrosine-protein kinase receptor Ret (Homo sapiens), P07949 [V804L]; test: Inhibition of human RET V804L assessed as remaining activity at 1 uM by ATP-competition binding assay relative to control; outline: as §2
[22] = biological target: Serine/threonine-protein kinase RIO2 (Homo sapiens) (UniProt Q9BVS4); test: Inhibition of human RIOK2 assessed as remaining activity at 1 uM by ATP-competition binding assay relative to control; outline: as §4
Sequence of Serine/threonine-protein kinase RIO2 (Homo sapiens) (Q9BVS4 whole entry, looked up): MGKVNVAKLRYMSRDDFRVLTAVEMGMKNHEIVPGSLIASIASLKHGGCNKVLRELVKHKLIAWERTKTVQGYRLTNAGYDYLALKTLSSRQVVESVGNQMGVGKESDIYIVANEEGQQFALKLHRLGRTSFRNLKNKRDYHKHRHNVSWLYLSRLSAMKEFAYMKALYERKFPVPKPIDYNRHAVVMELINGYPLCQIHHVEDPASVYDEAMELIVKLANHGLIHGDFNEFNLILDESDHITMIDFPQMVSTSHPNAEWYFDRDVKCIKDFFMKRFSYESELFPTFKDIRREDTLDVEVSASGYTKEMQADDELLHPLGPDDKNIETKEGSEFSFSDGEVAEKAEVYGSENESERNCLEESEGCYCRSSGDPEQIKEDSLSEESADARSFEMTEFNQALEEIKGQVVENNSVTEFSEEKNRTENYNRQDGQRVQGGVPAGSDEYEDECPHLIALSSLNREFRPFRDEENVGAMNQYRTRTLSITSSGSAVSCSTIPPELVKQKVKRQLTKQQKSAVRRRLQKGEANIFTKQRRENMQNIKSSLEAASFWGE

[23] = biological target: Serine/threonine-protein kinase 35 (Homo sapiens) (UniProt Q8TDR2); test: Inhibition of human STK35 assessed as remaining activity at 1 uM by ATP-competition binding assay relative to control; outline: as §4
Sequence of Serine/threonine-protein kinase 35 (Homo sapiens) (Q8TDR2 whole entry): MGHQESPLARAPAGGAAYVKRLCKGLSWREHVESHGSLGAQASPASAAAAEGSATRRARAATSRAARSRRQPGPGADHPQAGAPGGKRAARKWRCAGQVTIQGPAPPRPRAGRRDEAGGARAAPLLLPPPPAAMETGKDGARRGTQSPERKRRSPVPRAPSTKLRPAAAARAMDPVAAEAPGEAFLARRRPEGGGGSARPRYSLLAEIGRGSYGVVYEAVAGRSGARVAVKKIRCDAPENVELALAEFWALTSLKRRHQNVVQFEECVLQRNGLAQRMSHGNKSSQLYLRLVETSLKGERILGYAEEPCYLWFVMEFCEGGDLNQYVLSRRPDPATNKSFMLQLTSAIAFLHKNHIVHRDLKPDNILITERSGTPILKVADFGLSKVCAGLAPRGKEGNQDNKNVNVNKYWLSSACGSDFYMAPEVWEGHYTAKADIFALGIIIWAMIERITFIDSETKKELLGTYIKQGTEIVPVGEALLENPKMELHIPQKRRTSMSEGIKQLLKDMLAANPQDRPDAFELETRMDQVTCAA

[24] = biological target: Dual specificity testis-specific protein kinase 1 (Homo sapiens) (UniProt Q15569); test: Inhibition of human TESK1 assessed as remaining activity at 1 uM by ATP-competition binding assay relative to control; outline: as §4
[25] = biological target: Tyrosine-protein kinase TXK (Homo sapiens) (UniProt P42681); test: Inhibition of human TXK assessed as remaining activity at 1 uM by ATP-competition binding assay relative to control; outline: as §4
[26] = biological target: Receptor tyrosine-protein kinase erbB-4 (Homo sapiens) (UniProt Q15303); test: Inhibition of human ERBB4 at <100 nM by ATP-Competition Binding Assay
Sequence of Receptor tyrosine-protein kinase erbB-4 (Homo sapiens) (Q15303 whole entry): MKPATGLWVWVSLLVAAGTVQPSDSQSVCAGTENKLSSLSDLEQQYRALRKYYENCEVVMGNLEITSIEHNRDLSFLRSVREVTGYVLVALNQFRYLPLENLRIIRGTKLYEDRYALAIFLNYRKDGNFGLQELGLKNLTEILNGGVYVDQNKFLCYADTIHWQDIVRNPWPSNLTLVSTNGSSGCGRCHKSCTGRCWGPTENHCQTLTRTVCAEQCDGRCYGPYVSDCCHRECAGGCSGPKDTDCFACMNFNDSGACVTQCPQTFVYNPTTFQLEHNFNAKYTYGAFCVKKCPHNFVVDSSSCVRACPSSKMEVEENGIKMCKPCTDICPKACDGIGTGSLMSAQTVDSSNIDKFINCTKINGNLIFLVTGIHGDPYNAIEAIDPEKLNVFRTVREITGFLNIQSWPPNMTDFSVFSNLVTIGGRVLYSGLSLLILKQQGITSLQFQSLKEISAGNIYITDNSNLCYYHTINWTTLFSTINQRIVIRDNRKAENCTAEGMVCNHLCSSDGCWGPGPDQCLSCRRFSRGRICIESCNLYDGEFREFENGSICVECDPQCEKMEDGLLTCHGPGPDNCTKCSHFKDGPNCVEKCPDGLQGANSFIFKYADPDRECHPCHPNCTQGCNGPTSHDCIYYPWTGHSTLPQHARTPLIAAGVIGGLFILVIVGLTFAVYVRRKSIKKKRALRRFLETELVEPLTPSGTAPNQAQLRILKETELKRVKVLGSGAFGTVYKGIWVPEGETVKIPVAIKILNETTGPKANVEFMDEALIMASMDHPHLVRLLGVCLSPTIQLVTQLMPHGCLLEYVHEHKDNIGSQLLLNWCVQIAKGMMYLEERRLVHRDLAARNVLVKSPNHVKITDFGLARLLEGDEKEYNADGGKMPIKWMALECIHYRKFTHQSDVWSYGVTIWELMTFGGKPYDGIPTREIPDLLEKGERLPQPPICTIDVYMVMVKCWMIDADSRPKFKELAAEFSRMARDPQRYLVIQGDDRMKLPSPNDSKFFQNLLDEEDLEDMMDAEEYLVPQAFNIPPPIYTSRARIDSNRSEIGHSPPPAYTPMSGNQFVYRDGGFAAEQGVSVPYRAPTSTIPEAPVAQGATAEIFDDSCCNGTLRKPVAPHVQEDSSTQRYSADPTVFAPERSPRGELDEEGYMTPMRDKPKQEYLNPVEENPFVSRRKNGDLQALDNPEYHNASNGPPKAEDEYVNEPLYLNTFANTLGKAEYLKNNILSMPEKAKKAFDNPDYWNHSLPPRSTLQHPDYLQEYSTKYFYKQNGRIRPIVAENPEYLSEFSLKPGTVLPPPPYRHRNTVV

[27] = Antileukemic activity against human CLL mononuclear cells xenografted NSG mouse assessed as inhibition in cell proliferation measuring by Ki67 expression level at 0.3 to 0.16 mg/ml preadministered with compound via drinking water and measured after 3 weeks by flow cytometry analysis relative to control; type: functional; conditions: dose 0.3-0.16 mg/ml, at 0.16 to 0.3 mg/mL
Outline: (§5)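 Primary CLL patient mononuclear cells (1 × 10^8 per mouse) engrafted into NSG mice on day 0 after busulfan priming on day −1. Vehicle or drug was given in drinking water from day −1. Mice were killed 3 weeks after engraftment; spleens homogenized, filtered and RBC-lysed; whole blood collected. Six patients, 2–5 mice per patient; paired t-test per patient.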

[28] = Antileukemic activity against human CLL mononuclear cells xenografted NSG mouse assessed as change in blood cells at 0.16 mg/ml preadministered with compound via drinking water and measured after 3 weeks by flow cytometry analysis relative to control; type: functional, CLL mononuclear cell; outline: as §5

Sequence of RAC-alpha serine/threonine-protein kinase (Homo sapiens) (P31749 whole entry): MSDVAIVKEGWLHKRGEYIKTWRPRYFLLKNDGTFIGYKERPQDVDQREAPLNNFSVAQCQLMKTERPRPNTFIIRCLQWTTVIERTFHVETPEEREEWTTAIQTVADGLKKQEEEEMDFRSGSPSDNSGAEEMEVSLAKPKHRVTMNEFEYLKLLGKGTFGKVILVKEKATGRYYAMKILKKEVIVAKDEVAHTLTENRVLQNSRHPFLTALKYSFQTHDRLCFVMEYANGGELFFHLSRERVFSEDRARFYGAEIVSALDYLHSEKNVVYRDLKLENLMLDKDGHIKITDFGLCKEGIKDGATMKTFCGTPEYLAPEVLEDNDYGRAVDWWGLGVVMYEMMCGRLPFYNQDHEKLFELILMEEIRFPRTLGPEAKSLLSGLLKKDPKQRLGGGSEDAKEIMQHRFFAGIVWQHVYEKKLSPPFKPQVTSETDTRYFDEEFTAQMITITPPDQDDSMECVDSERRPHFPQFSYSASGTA

CC#CC(=O)N1CCC[C@H]1c1nc(-c2ccc(C(=O)Nc3ccccn3)cc2)c2c(N)nccn12 [ACALABRUTINIB]
Activity [1]: 93%
Activity [2]: 64%
Activity [3]: 90%
Activity [4]: 87%
Activity [5]: 94%
Activity [6]: 94%
Activity [7]: 91%
Activity [8]: 91%
Activity [9]: 84%
Activity [10]: 86%
Activity [11]: 86%
Activity [12]: 77%
Activity [13]: 91%
Activity [14]: 80%
Activity [15]: 57%
Activity [16]: 73%
Activity [17]: 86%
Activity [18]: 80%
Activity [19]: 87%
Activity [20]: 94%
Activity [21]: 93%
Activity [22]: 80%
Activity [23]: 100%
Activity [24]: 83%
Activity [25]: 24%
inhibition [26]: Active
inhibition (INH) [27]: 50%
Activity [28]: 76%
